The values below come from ChEMBL document CHEMBL1124207, “Effect of the CH2NH and CH2NAc peptide bond isosteres on the antagonistic and histamine releasing activities of a luteinizing hormone-releasing hormone analogue” (1988).

Converted amounts (≈) assume the structure as drawn. Square brackets hold non-standard residues; d marks the D form. Peptide text beside a SMILES is read from it. d2Nal = N[C@H](Cc1ccc2ccccc2c1)C(=O)O

What all share (assay type): functional
The species entered for experiment [1] is Rattus norvegicus. In words: In vitro histamine releasing activity determined with peritoneal mast cells from male Sprague-Dawley rats. The conditions noted are these: Mast cell, read-out: ED50 (the source's name).
For experiment [2], the species on record is Rattus norvegicus. In words: Antiovulatory activity expressed as the percentage of rats blocked at 50 ug. An outline of the steps:
(§1)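 Female Sprague-Dawley rats dosed in a 40% propane-1,2-diol/0.9% saline vehicle in a standard antiovulatory assay. The read-out is ovulation block, reported as the percentage of n rats not ovulating at x μg of analogue.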

For experiment [3], the species on record is Rattus norvegicus. In words: Antiovulatory activity expressed as the percentage of rats blocked at 6 ug. The gist of the method:
as §1

For experiment [4], the species on record is Rattus norvegicus. In words: Antiovulatory activity expressed as the percentage of rats blocked at 12 ug. The gist of the method:
as §1

The species entered for experiment [5] is Rattus norvegicus. In words: Antiovulatory activity expressed as the percentage of rats blocked at 0.5 ug. An outline of the steps:
as §1

With `CC(=O)N[C@H](Cc1ccc2ccccc2c1)C(=O)N[C@H](Cc1ccccc1)C(=O)N[C@H](Cc1ccccc1)C(=O)N[C@@H](CO)C(=O)N[C@@H](Cc1ccc(O)cc1)C(=O)N[C@H](CCCN=C(N)N)C(=O)N[C@H](CN[C@@H](CCCN=C(N)N)C(=O)N1CCC[C@H]1C(=O)N[C@H](C)C(=O)O)Cc1ccccc1`, the EC50 in the experiment filed under Rattus norvegicus [1] came out at 0.46 µg/mL (≈ 0.325 µM). In addition, the Rats blocked in the experiment listed under Rattus norvegicus [2] was 0%.
In the case of `CC(=O)N[C@H](Cc1ccc2ccccc2c1)C(=O)N[C@H](Cc1ccccc1)C(=O)N[C@H](Cc1ccccc1)C(=O)N[C@@H](CO)C(=O)N[C@@H](Cc1ccc(O)cc1)C(=O)N[C@@H](CCCCN)CN(C(C)=O)[C@@H](Cc1ccccc1)C(=O)N[C@@H](CCCN=C(N)N)C(=O)N1CCC[C@H]1C(=O)N[C@H](C)C(=O)O`, the EC50 in the experiment filed under Rattus norvegicus [1] turned out to be 1.5 µg/mL (≈ 1.05 µM). Further, the Rats blocked in the experiment listed under Rattus norvegicus [2] was found to be 33%.
Consider `CCN(CC)[C@H](Cc1ccc2ccccc2c1)C(=O)N[C@H](Cc1ccccc1)C(=O)N[C@H](Cc1ccccc1)C(=O)N[C@@H](CO)C(=O)N[C@@H](Cc1ccc(O)cc1)C(=O)N[C@H](CCCN=C(N)N)C(=O)N[C@@H](Cc1ccccc1)C(=O)N[C@@H](CCCN=C(N)N)C(=O)N1CCC[C@H]1C(=O)N[C@H](C)C(=O)O`, for which the EC50 in the experiment filed under Rattus norvegicus [1] was found to be 0.45 µg/mL (≈ 0.312 µM). The compound also gave a Rats blocked in the experiment filed under Rattus norvegicus [3] of 0%.
As for `CC(=O)N[C@H](Cc1ccc2ccccc2c1)C(=O)N[C@H](Cc1ccccc1)C(=O)N[C@H](Cc1ccccc1)C(=O)N[C@@H](CO)C(=O)N[C@@H](Cc1ccc(O)cc1)C(=O)N[C@H](CCCN=C(N)N)C(=O)N[C@@H](Cc1ccccc1)C(=O)N[C@@H](CCCN=C(N)N)C(=O)N1CCC[C@@H]1CN[C@H](C)C(=O)O`, in the experiment filed under Rattus norvegicus [1], the EC50 amounted to 0.21 µg/mL (≈ 0.148 µM). The Rats blocked is reported as 92% in the experiment filed under Rattus norvegicus [4] and 44% in the experiment filed under Rattus norvegicus [3].
Take `CC(=O)N[C@H](Cc1ccc2ccccc2c1)C(=O)N[C@H](Cc1ccccc1)C(=O)N[C@H](Cc1ccccc1)C(=O)N[C@@H](CO)C(=O)N[C@@H](Cc1ccc(O)cc1)C(=O)N[C@@H](CCCCN)CN[C@@H](Cc1ccccc1)C(=O)N[C@@H](CCCN=C(N)N)C(=O)N1CCC[C@H]1C(=O)N[C@H](C)C(=O)O`: in the experiment listed under Rattus norvegicus [1], the EC50 amounted to 1.9 µg/mL (≈ 1.37 µM). The compound also yielded a Rats blocked in the experiment listed under Rattus norvegicus [2] of 60%.
On to `CC(=O)N[C@H](Cc1ccc2ccccc2c1)C(=O)N[C@H](Cc1ccccc1)C(=O)N[C@H](Cc1ccccc1)C(=O)N[C@@H](CO)C(=O)N[C@@H](Cc1ccc(O)cc1)C(=O)N[C@H](CCCN=C(N)N)C(=O)N[C@@H](Cc1ccccc1)C(=O)N[C@@H](CCCN=C(N)N)C(=O)N1CCC[C@@H]1CN(C(C)=O)[C@H](C)C(=O)O`, for which the EC50 in the experiment listed under Rattus norvegicus [1] was 0.28 µg/mL (≈ 0.192 µM). For the same compound, the figures for the Rats blocked in the experiment filed under Rattus norvegicus [4] and in the experiment listed under Rattus norvegicus [2] were 75% and 100%, respectively.
On to `CC(=O)N[C@H](Cc1ccc2ccccc2c1)C(=O)N[C@H](Cc1ccccc1)C(=O)N[C@H](Cc1ccccc1)C(=O)N[C@@H](CO)C(=O)N[C@@H](Cc1ccc(O)cc1)CN(C(C)=O)[C@H](CCCN=C(N)N)C(=O)N[C@@H](Cc1ccccc1)C(=O)N[C@@H](CCCN=C(N)N)C(=O)N1CCC[C@H]1C(=O)N[C@H](C)C(=O)O`, for which the EC50 in the experiment listed under Rattus norvegicus [1] is 4 µg/mL (≈ 2.74 µM). In the experiment listed under Rattus norvegicus [2], this compound had a Rats blocked of 0%.
For `CC(=O)N[C@H](Cc1ccc2ccccc2c1)C(=O)N[C@H](Cc1ccccc1)C(=O)N[C@H](Cc1ccccc1)C(=O)N[C@@H](CO)CN(C(C)=O)[C@@H](Cc1ccc(O)cc1)C(=O)N[C@H](CCCN=C(N)N)C(=O)N[C@@H](Cc1ccccc1)C(=O)N[C@@H](CCCN=C(N)N)C(=O)N1CCC[C@H]1C(=O)N[C@H](C)C(=O)O` the same measures were 0.45 µg/mL (≈ 0.309 µM) and 0%.
On to `CC(=O)N[C@H](CN[C@H](Cc1ccccc1)C(=O)N[C@H](Cc1ccccc1)C(=O)N[C@@H](CO)C(=O)N[C@@H](Cc1ccc(O)cc1)C(=O)N[C@H](CCCN=C(N)N)C(=O)N[C@@H](Cc1ccccc1)C(=O)N[C@@H](CCCN=C(N)N)C(=O)N1CCC[C@H]1C(=O)N[C@H](C)C(=O)O)Cc1ccc2ccccc2c1`, for which, in the experiment listed under Rattus norvegicus [1], the EC50 amounted to 1.5 µg/mL (≈ 1.06 µM). Besides, the Rats blocked in the experiment listed under Rattus norvegicus [2] was determined as 0%.
For `CC(=O)N[C@H](Cc1ccc2ccccc2c1)C(=O)N[C@H](CN[C@H](Cc1ccccc1)C(=O)N[C@@H](CO)C(=O)N[C@@H](Cc1ccc(O)cc1)C(=O)N[C@H](CCCN=C(N)N)C(=O)N[C@@H](Cc1ccccc1)C(=O)N[C@@H](CCCN=C(N)N)C(=O)N1CCC[C@H]1C(=O)N[C@H](C)C(=O)O)Cc1ccccc1` the same measures were 0.35 µg/mL (≈ 0.247 µM) and 0%.
As for `CCN[C@H](Cc1ccc2ccccc2c1)C(=O)N[C@H](Cc1ccccc1)C(=O)N[C@H](Cc1ccccc1)C(=O)N[C@@H](CO)C(=O)N[C@@H](Cc1ccc(O)cc1)C(=O)N[C@H](CCCN=C(N)N)C(=O)N[C@@H](Cc1ccccc1)C(=O)N[C@@H](CCCN=C(N)N)C(=O)N1CCC[C@H]1C(=O)N[C@H](C)C(=O)O`, the EC50 in the experiment filed under Rattus norvegicus [1] turned out to be 0.34 µg/mL (≈ 0.24 µM). This compound also registered a Rats blocked in the experiment listed under Rattus norvegicus [3] of 17%.
As for `CC(=O)N[C@H](Cc1ccc2ccccc2c1)C(=O)N[C@H](Cc1ccccc1)C(=O)N[C@H](CN[C@@H](CO)C(=O)N[C@@H](Cc1ccc(O)cc1)C(=O)N[C@H](CCCN=C(N)N)C(=O)N[C@@H](Cc1ccccc1)C(=O)N[C@@H](CCCN=C(N)N)C(=O)N1CCC[C@H]1C(=O)N[C@H](C)C(=O)O)Cc1ccccc1`, the EC50 in the experiment listed under Rattus norvegicus [1] came to 0.43 µg/mL (≈ 0.304 µM). This compound also returned a Rats blocked in the experiment listed under Rattus norvegicus [2] of 0%.
`CC(=O)N[C@H](Cc1ccc2ccccc2c1)C(=O)N[C@H](Cc1ccccc1)C(=O)N[C@H](Cc1ccccc1)C(=O)N[C@@H](CO)CN[C@@H](Cc1ccc(O)cc1)C(=O)N[C@H](CCCN=C(N)N)C(=O)N[C@@H](Cc1ccccc1)C(=O)N[C@@H](CCCN=C(N)N)C(=O)N1CCC[C@H]1C(=O)N[C@H](C)C(=O)O`: the EC50 in the experiment filed under Rattus norvegicus [1] was 0.19 µg/mL (≈ 0.134 µM). The compound also yielded a Rats blocked in the experiment filed under Rattus norvegicus [4] of 63%.
The corresponding values for `CC(=O)N[C@H](Cc1ccc2ccccc2c1)C(=O)N[C@H](Cc1ccccc1)C(=O)N[C@H](Cc1ccccc1)C(=O)N[C@@H](CO)C(=O)N[C@H](CN[C@H](CCCN=C(N)N)C(=O)N[C@@H](Cc1ccccc1)C(=O)N[C@@H](CCCN=C(N)N)C(=O)N1CCC[C@H]1C(=O)N[C@H](C)C(=O)O)Cc1ccc(O)cc1` are 1.5 µg/mL (≈ 1.06 µM) and 100%.
`CC(=O)N[C@H](Cc1ccc2ccccc2c1)C(=O)N[C@H](Cc1ccccc1)C(=O)N[C@H](Cc1ccccc1)C(=O)N[C@@H](CO)C(=O)N[C@@H](Cc1ccc(O)cc1)C(=O)N[C@H](CCCN=C(N)N)C(=O)N[C@@H](Cc1ccccc1)C(=O)N[C@@H](CCCN=C(N)N)C(=O)N1CCC[C@H]1C(=O)N[C@H](C)C(N)=O` (Ac-[d2Nal][dF][dF]SY[dR]FRP[dA]-NH2): the EC50 in the experiment filed under Rattus norvegicus [1] was 0.11 µg/mL (≈ 0.077 µM). The compound also came in with a Rats blocked in the experiment listed under Rattus norvegicus [5] of 56%.
